We go through 80 compounds from ChEMBL document CHEMBL1142703, “Novel ligands for the chemokine receptor-3 (CCR3): a receptor-modeling study based on 5D-QSAR” (J Med Chem, 2005).

A word on the Ki: it is a dissociation constant, usually derived from enzyme kinetics or from competition with a known ligand. A lower Ki goes with higher affinity.

This assay has as its target T1, C-C chemokine receptor type 3 (Homo sapiens, UniProt P51677).
T1 sequence (P51677 whole entry): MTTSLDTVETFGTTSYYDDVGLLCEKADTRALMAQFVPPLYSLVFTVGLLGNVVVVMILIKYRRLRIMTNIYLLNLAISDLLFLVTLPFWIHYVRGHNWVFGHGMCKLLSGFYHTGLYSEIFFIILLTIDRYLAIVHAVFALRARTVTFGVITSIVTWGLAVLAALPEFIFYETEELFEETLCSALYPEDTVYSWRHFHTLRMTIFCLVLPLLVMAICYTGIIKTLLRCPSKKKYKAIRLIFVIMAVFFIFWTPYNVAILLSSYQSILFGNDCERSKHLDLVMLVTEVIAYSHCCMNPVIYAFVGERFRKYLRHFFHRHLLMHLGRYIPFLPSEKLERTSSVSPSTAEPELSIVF
As to the kind of experiment: Inhibition of [125I]eotaxin-1 binding to human chemokine receptor (hCCR3-C1). The gist of the method: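 K562 leukemia myelogenic blast cells transfected with human CCR3 (hCCR3-C1). Binding of the radioligand 125I-eotaxin-1 was measured in a scintillation proximity format. Controls: specific binding with no displacer added, and nonspecific binding with unlabeled eotaxin or test compound added. Bound radioactivity was counted by scintillation. Ki was obtained by iterative fitting of the data to a law-of-mass-action model.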
The compound `COc1ccc(C(CNC(=O)Nc2cc(Cl)cc(Cl)c2)N2CCN(C3CCCCC3)CC2)cc1` (stereo not given) had a Ki of 0.83 µM. In turn, `O=C(NCC(c1ccc(C(F)(F)F)cc1)N1CCN(C2CCCCC2)CC1)Nc1cc(Cl)cc(Cl)c1` (stereo not given) showed a Ki of 0.932 µM. In the case of `CC(C)(C)c1ccc(CCNCC(c2ccc(C(F)(F)F)cc2)N2CCN(C3CCCCC3)CC2)cc1` (stereo not given) it was 0.832 µM. In the case of `CN(C)c1ccc(CCNCC(c2ccc(C(C)(C)C)cc2)N2CCN(C3CCCCC3)CC2)cc1` (stereo not given) it was 0.312 µM; in that of `CN(C)c1ccc(C(CNC(=O)Nc2cc(Cl)cc(Cl)c2)N2CCN(C3CCCCC3)CC2)cc1` (stereo not given), 0.987 µM. To `CC(C)(C)c1ccc(C(CNC(=O)Nc2ccc(F)cc2)N2CCN(C3CCCCC3)CC2)cc1` (stereo not given) belongs 1.12 µM; to `CN1CCN(C(CNC(=O)Nc2ccc(F)cc2)c2ccc(N(C)C)cc2)CC1` (stereo not given), 7.75 µM; to `COc1ccc(C(CNCCc2ccc(C(C)(C)C)cc2)N2CCN(C3CCCCC3)CC2)cc1` (stereo not given), 0.629 µM. `COc1ccc(C(CNC(=O)Nc2ccc(F)cc2)N2CCN(C3CCCCC3)CC2)cc1` (stereo not given) yielded a Ki of 1.03 µM. To `O=C(Cc1cc(Cl)cc(Cl)c1)NCC(c1ccccc1)N1CCN(C2CCCCC2)CC1` (stereo not given) belongs 62.5 µM. To `Fc1ccc(CCNCC(c2ccc(C(F)(F)F)cc2)N2CCN(C3CCCCC3)CC2)cc1` (stereo not given) belongs 0.895 µM; to `Cc1ccc(NC(=O)NCC(c2ccc(C(F)(F)F)cc2)N2CCN(C3CCCCC3)CC2)cc1` (stereo not given), 1.07 µM. `O=C(NCC(c1ccc(C(F)(F)F)cc1)N1CCN(C2CCCCC2)CC1)Nc1ccc(F)cc1` (stereo not given) returned a Ki of 1.11 µM.

Regarding `COc1ccc(NC(=O)NCC(c2ccc(C(F)(F)F)cc2)N2CCN(c3ccccc3)CC2)cc1` (stereo not given), the affinity, expressed as Ki, was 14.8 µM.

Consider `COc1ccccc1NC(=O)NCC(c1ccc(C(F)(F)F)cc1)N1CCN(C)CC1` (stereo not given), for which affinity was put at a Ki of 3.35 µM.

As for `FC(F)(F)c1ccc(C(CNCCc2cc(Cl)cc(Cl)c2)N2CCN(C3CCCCC3)CC2)cc1` (stereo not given), the Ki worked out at 0.129 µM. To `CN(C)c1ccc(CCNCC(c2ccc(C(F)(F)F)cc2)N2CCN(c3ccccc3)CC2)cc1` (stereo not given) belongs 0.605 µM; to `COc1ccc(CCNCC(c2ccc(C(C)(C)C)cc2)N2CCN(c3ccccc3)CC2)cc1` (stereo not given), 0.768 µM; to `CN(C)c1ccc(CCNCC(c2ccccc2)N2CCN(c3ccccc3)CC2)cc1` (stereo not given), 1.77 µM. As to `COc1ccc(C(CNCCc2ccc(C)cc2)N2CCN(C3CCCCC3)CC2)cc1` (stereo not given), the Ki stood at 0.914 µM. In the case of `COc1ccc(NC(=O)NCC(c2ccc(C(F)(F)F)cc2)N2CCN(C3CCCCC3)CC2)cc1` (stereo not given) it was 1.71 µM. In the case of `COc1ccc(C(CNC(=O)Cc2ccccc2)N2CCN(c3ccccc3)CC2)cc1` (stereo not given) it was 40.2 µM; in that of `COc1ccc(NC(=O)NCC(c2ccc(C(C)(C)C)cc2)N2CCN(C3CCCCC3)CC2)cc1` (stereo not given), 1.98 µM. In the case of `Cc1ccc(CCNCC(c2ccc(C(F)(F)F)cc2)N2CCN(C3CCCCC3)CC2)cc1` (stereo not given) it was 0.545 µM; in that of `COc1ccccc1CCNCC(c1ccc(C(F)(F)F)cc1)N1CCN(C2CCCCC2)CC1` (stereo not given), 0.118 µM. With `COc1ccc(NC(=O)NCC(c2ccccc2OC)N2CCN(C3CCCCC3)CC2)cc1` (stereo not given), the Ki came to 10.5 µM. In the case of `CC(C)CC(CNC(=O)Nc1ccc(Cl)cc1)N1CCN(C2CCCCC2)CC1` (stereo not given) it was 0.429 µM; in that of `O=C(NCC(c1ccccc1)N1CCN(C2CCCCC2)CC1)Nc1cc(Cl)cc(Cl)c1` (stereo not given), 1.25 µM; in that of `CC(C)(C)c1ccc(C(CNCCc2cc(Cl)cc(Cl)c2)N2CCN(C3CCCCC3)CC2)cc1` (stereo not given), 0.224 µM. As for `CC(C)(C)c1ccc(CCNCC(c2ccc(C(C)(C)C)cc2)N2CCN(C3CCCCC3)CC2)cc1` (stereo not given), the Ki worked out at 0.349 µM. In the case of `CN(C)c1ccc(CCNCC(c2ccc(C(F)(F)F)cc2)N2CCN(C3CCCCC3)CC2)cc1` (stereo not given) it was 1.08 µM. Turning to `CN(C)c1ccc(C(CNCCc2ccc(C(F)(F)F)cc2)N2CCN(c3ccccc3)CC2)cc1` (stereo not given), the Ki was 1.67 µM. To `COc1ccc(C(CNC(=O)Nc2ccc(C(C)(C)C)cc2)N2CCN(C3CCCCC3)CC2)cc1` (stereo not given) belongs 0.91 µM; to `O=C(NCC(c1ccc(C(F)(F)F)cc1)N1CCN(C2CCCCC2)CC1)Nc1ccc(C(F)(F)F)cc1` (stereo not given), 1.31 µM; to `O=C(NCC(c1ccccc1)N1CCN(C2CCCCC2)CC1)Nc1ccc(F)cc1` (stereo not given), 6.36 µM.

As for `FC(F)(F)c1ccc(CCNCC(c2ccccc2)N2CCN(C3CCCCC3)CC2)cc1` (stereo not given), the Ki turned out to be 1.31 µM. In the case of `COc1ccccc1C(CNC(=O)Nc1cc(Cl)cc(Cl)c1)N1CCN(C2CCCCC2)CC1` (stereo not given) it was 0.897 µM; in that of `Cc1ccc(CC(=O)NCC(c2ccccc2)N2CCN(c3ccccc3)CC2)cc1` (stereo not given), 26.9 µM; in that of `Cc1ccc(NC(=O)NCC(c2ccccc2)N2CCN(C3CCCCC3)CC2)cc1` (stereo not given), 5.39 µM. Consider `FC(F)(F)c1ccc(C(CNCCc2ccccc2)N2CCN(C3CCCCC3)CC2)cc1` (stereo not given), for which the Ki was 0.484 µM.

`COc1ccc(CCNCC(c2ccc(C(C)(C)C)cc2)N2CCN(C3CCCCC3)CC2)cc1` (stereo not given) yielded a Ki of 0.346 µM. `COc1ccc(C(CNCCc2cc(C)cc(C)c2)N2CCN(C3CCCCC3)CC2)cc1` (stereo not given) had a Ki of 0.05 µM. To `Cc1ccc(CCNCC(c2ccc(N(C)C)cc2)N2CCN(c3ccccc3)CC2)cc1` (stereo not given) belongs 0.435 µM; to `O=C(NCC(c1ccccc1)N1CCN(C2CCCCC2)CC1)Nc1ccc(C(F)(F)F)cc1` (stereo not given), 1.46 µM. In the case of `Fc1ccc(CCNCC(c2ccc(C(F)(F)F)cc2)N2CCN(c3ccccc3)CC2)cc1` (stereo not given) it was 1.2 µM. In the case of `COc1ccccc1CC(=O)NCC(c1ccccc1OC)N1CCN(c2ccccc2)CC1` (stereo not given) it was 6 µM; in that of `Cc1cc(C)cc(CCNCC(c2ccc(-c3ccccc3)cc2)N2CCN(C3CCCCC3)CC2)c1` (stereo not given), 0.517 µM; in that of `CN1CCN(C(CNCCc2ccccc2)c2ccccc2)CC1` (stereo not given), 21.8 µM. `COc1ccc(C(CNCCc2ccc(F)cc2)N2CCN(C)CC2)cc1` (stereo not given) displayed a Ki of 11.7 µM. In the case of `Cc1cc(C)cc(NC(=O)NCC(CC(C)C)N2CCN(c3ccc(Cl)c(Cl)c3)CC2)c1` (stereo not given) it was 0.313 µM; in that of `Cc1cc(C)cc(NC(=O)NCC(c2ccc(-c3ccccc3)cc2)N2CCN(C3CCCCC3)CC2)c1` (stereo not given), 0.326 µM; in that of `O=C(NCC(c1ccc(C(F)(F)F)cc1)N1CCN(C2CCCCC2)CC1)Nc1ccccc1` (stereo not given), 0.479 µM. Compound `CC(C)(C)c1ccc(C(CNCCc2ccc(C(F)(F)F)cc2)N2CCN(C3CCCCC3)CC2)cc1` (stereo not given) had a Ki of 0.231 µM.

For `CN(C)c1ccc(NC(=O)NCC(c2ccc(C(C)(C)C)cc2)N2CCN(C3CCCCC3)CC2)cc1` (stereo not given), affinity was put at a Ki of 1.72 µM. In the case of `COc1ccc(C(CNCCc2ccc(C)cc2)N2CCN(c3ccccc3)CC2)cc1` (stereo not given) it was 0.597 µM. In the case of `CC(C)(C)c1ccc(C(CNC(=O)Nc2ccccc2)N2CCN(C3CCCCC3)CC2)cc1` (stereo not given) it was 1.13 µM; in that of `COc1ccccc1CCNCC(c1ccc(C(C)(C)C)cc1)N1CCN(C2CCCCC2)CC1` (stereo not given), 0.216 µM; in that of `Cc1ccc(NC(=O)NCC(CC(C)C)N2CCN(c3ccc(Cl)c(Cl)c3)CC2)cc1` (stereo not given), 0.179 µM. In the case of `Cc1ccc(NC(=O)NCC(c2ccc(-c3ccccc3)cc2)N2CCN(C3CCCCC3)CC2)cc1` (stereo not given) it was 0.316 µM. As for `COc1ccccc1CCNCC(c1ccc(C(C)(C)C)cc1)N1CCN(c2ccccc2)CC1` (stereo not given), the Ki turned out to be 0.488 µM. To `COc1ccc(C(CNCCc2cc(Cl)cc(Cl)c2)N2CCN(C3CCCCC3)CC2)cc1` (stereo not given) belongs 0.062 µM; to `COc1ccc(C(CNCCc2ccc(C(F)(F)F)cc2)N2CCN(C3CCCCC3)CC2)cc1` (stereo not given), 0.929 µM.

As for `COc1ccccc1CCNCC(c1ccccc1OC)N1CCN(c2ccccc2)CC1` (stereo not given), the Ki was found to be 1.58 µM. Take `COc1ccccc1C(CNCCc1cc(Cl)cc(Cl)c1)N1CCN(C2CCCCC2)CC1` (stereo not given): the affinity corresponds to a Ki of 0.344 µM. In the case of `CN1CCN(C(CNCCc2ccccc2)c2ccc(C(F)(F)F)cc2)CC1` (stereo not given) it was 4.73 µM; in that of `Clc1cc(Cl)cc(CCNCC(c2ccccc2)N2CCN(C3CCCCC3)CC2)c1` (stereo not given), 0.08 µM; in that of `CC(C)(C)c1ccc(NC(=O)NCC(c2ccc(C(C)(C)C)cc2)N2CCN(C3CCCCC3)CC2)cc1` (stereo not given), 2.05 µM. As for `CC(C)(C)c1ccc(C(CNCCc2ccccc2)N2CCN(C3CCCCC3)CC2)cc1` (stereo not given), affinity was put at a Ki of 0.35 µM. In the case of `COc1ccc(CCNCC(c2ccc(C(F)(F)F)cc2)N2CCN(C3CCCCC3)CC2)cc1` (stereo not given) it was 0.477 µM; in that of `COc1ccc(C(CNC(=O)Nc2ccc(C(F)(F)F)cc2)N2CCN(C3CCCCC3)CC2)cc1` (stereo not given), 1.53 µM; in that of `COc1ccccc1C(CNC(=O)Nc1ccc(C)cc1)N1CCN(c2ccccc2)CC1` (stereo not given), 3.54 µM. The compound `CN(C)c1ccc(C(CNC(=O)Cc2ccc(C(F)(F)F)cc2)N2CCN(c3ccccc3)CC2)cc1` (stereo not given) displayed a Ki of 34.9 µM. In the case of `COc1ccc(C(CNCCc2ccccc2)N2CCN(C3CCCCC3)CC2)cc1` (stereo not given) it was 1.04 µM.

Regarding `COc1ccccc1CC(=O)NCC(c1ccc(C(C)(C)C)cc1)N1CCN(c2ccccc2)CC1` (stereo not given), the affinity, expressed as Ki, was 8.85 µM. In the case of `FC(F)(F)c1ccc(CCNCC(c2ccc(C(F)(F)F)cc2)N2CCN(C3CCCCC3)CC2)cc1` (stereo not given) it was 0.782 µM. To `CC(C)(C)c1ccc(C(CNC(=O)Nc2ccc(C(F)(F)F)cc2)N2CCN(C3CCCCC3)CC2)cc1` (stereo not given) belongs 0.972 µM. In the case of `COc1ccccc1NC(=O)NCC(c1ccc(C(F)(F)F)cc1)N1CCN(C2CCCCC2)CC1` (stereo not given) it was 3.65 µM; in that of `CC(C)CC(CNC(=O)Nc1cc(Cl)cc(Cl)c1)N1CCN(C2CCCCC2)CC1` (stereo not given), 0.296 µM; in that of `COc1ccc(CCNCC(c2ccc(C(F)(F)F)cc2)N2CCN(c3ccccc3)CC2)cc1` (stereo not given), 0.393 µM. Regarding `COc1ccc(C(CNC(=O)Nc2ccc(C)cc2)N2CCN(C3CCCCC3)CC2)cc1` (stereo not given), the Ki was 2.25 µM.
